In the library only some 4.6% were active in any assay of this set; here they are far more common.
CHO parental Ca: signal in parental CHO cells, OX1R antagonist counter-screen; parental CHO-K1, ATP-induced calcium, Fluo-8 fluorescence; inhibition, % at 5.6 µM; hit rate 0.63% among 330,000;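 active means inhibition above that plate's mean sample inhibition plus 3 SD, cut at about 26% in these data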;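 further: 0% = ATP-challenged DMSO wells and 100% = DMSO wells without ATP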
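Material: Parental CHO cells | Reagent: ATP | Compound dosing: Single nominal dose of 5.6 µM per compound | Detection: Intracellular calcium via Fluo-8 no-wash fluorescent dye | Read-out: % inhibition of ATP-induced calcium mobilization | Benchmarks: Low control ATP plus DMSO, high control DMSO only | Replicates: Singlicate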
TAAR1 agonist: agonists of human TAAR1; Q96RJ0; CHO RD-HGA16 TAAR1, Fluo-8 calcium fluorescence; vehicle wells 0%, saturating PEA agonist 100%; activation, % at 3 µM; hit rate 0.99% among 360,000; AID 624467;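 active means activation above the mean activation of all test compounds in the run plus 3 SD, cut at about 38% in these data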
Target sequence (Q96RJ0 whole entry, looked up): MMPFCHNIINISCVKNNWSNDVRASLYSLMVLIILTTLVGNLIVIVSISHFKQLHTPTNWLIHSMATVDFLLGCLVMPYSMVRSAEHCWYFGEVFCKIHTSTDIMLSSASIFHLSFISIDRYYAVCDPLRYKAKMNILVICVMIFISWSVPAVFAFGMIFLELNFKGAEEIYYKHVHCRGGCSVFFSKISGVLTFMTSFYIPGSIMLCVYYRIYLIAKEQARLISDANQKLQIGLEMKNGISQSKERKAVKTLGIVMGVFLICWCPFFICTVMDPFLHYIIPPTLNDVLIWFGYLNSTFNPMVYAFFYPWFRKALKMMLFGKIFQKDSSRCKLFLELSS
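Signal – calcium-sensitive Fluo-8 signal, excitation 470-495, emission 515-575 nm · System – RD-HGA16 (CHO) cells co-expressing Gα16 and hTAAR1 · Incubation – 17-24 h seeding, 75 min 37 °C dye, 30 min RT · Compound dosing – 3 µM single concentration · Repeats – no replicates (n 1)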
TAAR1 antagonist: antagonists of human TAAR1 | CHO RD-HGA16 TAAR1, Fluo-8 calcium fluorescence, antagonist | hit rate 1.5% among 360,000 | AID 624466 | Q96RJ0 | inhibition, % at 3 µM;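 active means inhibition above a per-plate cutoff, the mean inhibition of test compounds on that plate plus 3 SD, cut at about 49% in these data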;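 further: 0% = DMSO plus EC80 beta-PEA response and 100% = DMSO alone without agonist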
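System: RD-HGA16 CHO cells with stable hTAAR1 and Gα16 | Probe or stimulus: EC80 β-phenethylamine stimulus | Dosing: 3 µM, single point | Times: Dye loading 75 min at 37 °C, then 30 min room temperature | Measured by: Fluo-8 calcium-sensitive fluorescence | Read-out basis: % inhibition of agonist calcium response | Replicates: n of 1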
OX1R antag-1: antagonists of human orexin 1 receptor (OX1R) | inhibition, % at 6.6 µM | O43613 | hit rate 1.8% among 330,000 | OX1R-expressing cells, FRET antagonist read-out; in the data active means inhibition mostly above about 38%, no sharp cut-off; inactive means mostly below about 40%;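 further: 0% = agonist challenge alone and 100% = reference antagonist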
GPR7 antag: blocks human GPR7 receptor signaling | GPR7-expressing cells, fluorescence antagonist assay | hit rate 1.1% among 290,000 | inhibition, % at 4.4 µM; in the data active means inhibition above about 16%, passing the limit was not always enough;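 further: cells stimulated with the agonist NPW; 0% = agonist with vehicle and 100% = vehicle without agonist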
OX1R antag-2: antagonists of human orexin 1 receptor; CHO/OX1R cells, Fluo-8 calcium fluorescence, orexin A; inhibition, % at 5 µM; hit rate 0.43% among 330,000; AID 434989;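 active means inhibition above its plate's threshold, mean inhibition of all tested compounds on the plate plus 3 SD, cut at about 37% in these data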;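 further: 0% = orexin A challenge wells and 100% = SB-334867-A antagonist wells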
* hit, by the source's call; . = not tested or not shown.

SMILES	CHO parental Ca	TAAR1 agonist	TAAR1 antagonist	OX1R antag-1	GPR7 antag	OX1R antag-2
Cc1cccc2c3c([nH]c12)CCNC3	9	40*	28	9	5	-4
Cc1onc(C(=O)Nc2cccc(C(F)(F)F)c2)c1[N+](=O)[O-]	2	-1	3	16	-8	-1
Cc1cccc(N(CC(N)=O)C2SC(=O)NC2=O)c1 (stereo unspecified)	-5	-2	-7	8	-11	-8
COc1cc(/C=C2/SC(=S)NC2=O)ccc1OS(=O)(=O)c1ccc(C)cc1	6	.	.	64*	5	10
Cc1ccc(NC(=O)CCc2ccc(S(=O)(=O)N3CCOCC3)cc2)c(Cl)c1	-14	19	-13	0	.	-12
CCC1(c2ccccc2)NC(=O)N(CC(=O)NCCN2C(=O)S/C(=C\c3cccnc3)C2=O)C1=O (stereo unspecified)	-14	4	-24	57*	.	-13
CN(C(=O)Nc1ccccc1)n1cnc2ccccc2c1=O	-8	0	-11	0	-4	-5
COc1ccc(CCNC(=O)C2CCCCC2C(=O)O)cc1OC (stereo unspecified)	0	.	.	6	24	1
Cc1ccc2[nH]c3c(N4CCc5ccccc5C4)ncnc3c2c1	64*	13	36	82*	13	51*
CCOC(=O)N1CCN(C2=C(NS(=O)(=O)c3ccc(Br)cc3)C(=O)c3ccccc3C2=O)CC1	.	0	6	.	.	.
COc1ccc(/C(O)=C2/C(=O)C(=O)N(CCN(C)C)C2c2ccccc2)cc1Cl (stereo unspecified)	-9	4	-18	10	-2	-14
C/C=C(\C)C(=O)OC1CC(C)(C)C[C@H]2C3=CC[C@@H]4[C@@]5(C)CCC(O[C@@H]6O[C@@H](C(=O)O)[C@@H](O)C(O[C@@H]7OC[C@H](O)[C@@H](O)[C@@H]7O[C@@H]7OC(CO)C(O)[C@@H](O)[C@@H]7O)C6O[C@@H]6OC(CO)C(O)C(O)C6O)[C@@](C)(CO)[C@@H]5CC[C@]4(C)[C@]3(C)CC(O)[C@@]12CO (stereo partly specified)	41*	10	18	9	.	45
Cc1cc(NC(=O)C2CC(=O)OC2c2ccccc2)no1 (stereo unspecified)	-4	20	0	2	-12	-5
Cc1cc(NC(=O)C2C3C(=O)N(CCC(C)C)C(C(=O)NCc4ccccc4)C34C=CC2(C)O4)no1 (stereo unspecified)	2	9	4	46*	-10	-2
CC1=NOC(=O)/C1=C\c1ccc(-c2ccc(Br)cc2)o1	.	35	67*	.	-19	.
O=C(O)CCC(=O)N1CCN(S(=O)(=O)c2cccs2)CC1	-1	0	-12	0	-21	0
Clc1ccc(-n2ncc3c(NCC4CCCO4)ncnc32)cc1 (stereo unspecified)	-6	10	53*	12	4	-12
COC(=O)c1sc(-c2ccc(C(C)(C)C)cc2)cc1NC(=O)CCC(=O)O	31	11	51*	19	-7	31
O=C1NC(=O)C(Cc2cccc(Oc3ccccc3)c2)S1 (stereo unspecified)	-5	0	-22	44*	5	-14
CCOC(=O)C1CCCN(C(=O)COc2ccccc2O)C1 (stereo unspecified)	-17	43*	31	7	-10	-10
CNc1ccc(C(O)(C(F)(F)F)C(F)(F)F)cc1C(O)(C(F)(F)F)C(F)(F)F	-12	4	8	28	-7	-3
CC(=O)c1cccc(NS(=O)(=O)c2ccc(N/C=C\C(=O)c3ccc(C)cc3)cc2)c1	47*	6	19	53	7	49*
COC(=O)[C@]12C[C@H](CC(=O)NCC3CCCCC3)C(=O)N(CCc3ccc(OC)c(OC)c3)C1=C[C@H](C(C)(C)C)O[C@@H]2C	.	-2	-5	.	.	.
O=c1c2ccccc2sc2ccc(C#CC3(O)CCCCC3)cc12	-24	7	33	41	.	-9
O=C(CN(Cc1ccccc1Cl)C(=O)CN1C(=O)CSc2ccccc21)NC1CC1	-9	25	45	11	12	-16
CCCN1C(=O)c2ccc(C(=O)NC3=NCCS3)cc2C1=O	-12	-2	1	45*	-11	-43
Cc1ccc(S(=O)(=O)N2CCC(c3nnc(SCCN4CCCC4)n3C)CC2)cc1	-1	-2	3	8	2	5
O=Nc1c(O)n(Cc2ccc(Cl)c(Cl)c2)c2ccccc12	38*	11	-9	21	-9	-4
